Like-named read-outs stand apart in the source and are kept apart here.
Legend:
WT or NOMID BMMs = assay: mRNA stability; assay type: cell-based, mouse; settings: LPS 3 h then 1 µg/ml actinomycin D plus inhibitor
How it was run: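 WT and NOMID BMMs were stimulated with 100 ng/ml LPS for 3 h, then exposed simultaneously to 1 µg/ml actinomycin D and test compound, MK2 inhibitor or IKK2 inhibitor. Cells were lysed at 0, 2, 4 or 6 h. After RNA extraction and reverse transcription, SYBR green qPCR tracked decay of IL-1β, IL-6, NLRP3 and TNF-α mRNA. Triplicates, ≥3 independent experiments.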

p38α–PRAK = p38α–PRAK (Homo sapiens, UniProt Q16539); assay: p38α–MK2 and p38α–PRAK assays; assay type: biochemical
Sequence of p38α–PRAK (Q16539 whole entry): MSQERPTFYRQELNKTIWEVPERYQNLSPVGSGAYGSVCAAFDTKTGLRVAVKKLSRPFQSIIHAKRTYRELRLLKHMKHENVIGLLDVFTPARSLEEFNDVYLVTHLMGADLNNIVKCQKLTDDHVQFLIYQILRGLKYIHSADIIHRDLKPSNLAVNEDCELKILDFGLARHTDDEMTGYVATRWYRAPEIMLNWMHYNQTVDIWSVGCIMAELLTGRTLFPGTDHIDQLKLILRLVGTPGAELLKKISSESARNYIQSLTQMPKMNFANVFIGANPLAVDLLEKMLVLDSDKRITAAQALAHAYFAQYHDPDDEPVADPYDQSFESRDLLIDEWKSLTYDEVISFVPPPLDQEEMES
Sequence of p38α–PRAK (Q8IW41 whole entry partner): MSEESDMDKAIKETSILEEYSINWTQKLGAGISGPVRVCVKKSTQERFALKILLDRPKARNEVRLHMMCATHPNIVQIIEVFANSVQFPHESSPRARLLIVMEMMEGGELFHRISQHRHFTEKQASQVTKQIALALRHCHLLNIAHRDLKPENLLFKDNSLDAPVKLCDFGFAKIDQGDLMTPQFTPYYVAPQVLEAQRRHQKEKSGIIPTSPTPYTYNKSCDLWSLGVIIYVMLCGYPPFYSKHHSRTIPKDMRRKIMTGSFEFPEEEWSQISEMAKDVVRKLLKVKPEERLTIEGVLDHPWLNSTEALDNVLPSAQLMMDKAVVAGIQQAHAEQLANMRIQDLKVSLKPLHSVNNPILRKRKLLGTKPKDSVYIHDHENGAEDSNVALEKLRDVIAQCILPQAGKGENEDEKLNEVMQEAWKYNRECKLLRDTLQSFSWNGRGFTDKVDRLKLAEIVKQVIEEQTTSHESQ

p38α–ATF2 = assay: p38α–MK2 and p38α–ATF2 assays; assay type: biochemical
p38α–MK2 complex = assay: Surface plasmon resonance analysis of p38α binding to immobilized MK2; settings: 10 nM p38α, immobilized GST-MK2
193 kinases = assay: Kinase selectivity across the human kinome; assay type: biochemical; settings: CDD-450 tested at 5 µM
p38β = p38β (Homo sapiens, UniProt Q15759); assay: Kinase selectivity, p38β; assay type: biochemical; settings: CDD-450 tested at 5 µM
Sequence of p38β (Q15759 whole entry): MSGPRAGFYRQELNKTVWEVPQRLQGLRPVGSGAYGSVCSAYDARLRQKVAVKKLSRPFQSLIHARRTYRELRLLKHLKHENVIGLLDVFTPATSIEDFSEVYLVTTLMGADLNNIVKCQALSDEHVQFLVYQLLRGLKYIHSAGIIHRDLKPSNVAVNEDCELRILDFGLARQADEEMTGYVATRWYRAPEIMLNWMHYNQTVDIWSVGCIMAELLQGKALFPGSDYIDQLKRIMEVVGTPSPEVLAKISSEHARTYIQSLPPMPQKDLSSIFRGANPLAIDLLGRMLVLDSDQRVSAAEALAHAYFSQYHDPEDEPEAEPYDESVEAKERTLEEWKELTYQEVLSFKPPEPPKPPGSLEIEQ

[1] = tested on: WT and NOMID bone marrow macrophages (BMMs); assay: qPCR/Western analysis of LPS-induced expression in BMMs; assay type: cell-based, mouse; settings: for IL-18 expression: in vitro
How it was run: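 WT and NOMID BMMs were preincubated 1 h with test compound or IKK2 inhibitor (0.5% DMSO final), then given 100 ng/ml LPS for 3 or 8 h. Transcripts were measured by SYBR green qPCR after RNA extraction and reverse transcription. Protein (NLRP3, pro-caspase-1) was measured by Western blot of RIPA lysates. Triplicates, ≥3 independent experiments.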

MK2 phosphorylation = assay: Western blot of LPS-stimulated MK2 phosphorylation in BMMs; assay type: cell-based, mouse; settings: 10 µM CDD-450, 100 ng/ml LPS, WT BMMs
WT and NOMID BMMs = assay: IL-1β secretion by LPS-primed BMMs; assay type: cell-based, mouse; settings: 100 ng/ml LPS 3 h; WT cells plus 15 µM nigericin 30 min
How it was run: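 BMMs were derived over ~5 d in 1:10 CMG 14-12 supernatant (M-CSF source), plated at 10^4/well and kept 24 h. They were pretreated 1 h with vehicle (0.5% DMSO final), test compound or IKK2 inhibitor, then given 100 ng/ml LPS for 3 h without a media change. WT cells then received 15 µM nigericin for 30 min. IL-1β in conditioned media was measured by ELISA; triplicates, ≥3 independent experiments.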

[2] = tested on: NLRP3 inflammasome / caspase-1; assay: Microscopic analysis of active caspase-1; assay type: cell-based, mouse; settings: LPS-primed cells, 15 µM nigericin with 10 µM CDD-450, 30 min
How it was run: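 BMMs were plated at 5 × 10^4/well for 24 h, primed with 100 ng/ml LPS for 3 h, then treated 30 min with 10 µM test compound and/or 15 µM nigericin. Active caspase-1 was labelled with FLICA FAM-YVAD-FMK (30 min, 37°C). Cells were washed, fixed in 10% buffered formalin and DAPI-counterstained, then imaged by fluorescence microscopy with image analysis.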

[3] = Cytotoxicity at efficacious concentrations; assay type: cell-based; settings: efficacious concentrations tested in this study; not depicted
[4] = tested on: LPS-induced TNF-α expression; assay: LPS-induced TNF-α production in mice fed inhibitor chow; assay type: in vivo; settings: CDD-450 chow 1,000 ppm; LPS 0.025 mg/kg for 1 h
How it was run: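 Eight-week-old WT female mice (six/group) were fed normal chow or inhibitor chow (1,000 or 516 ppm). At the indicated weeks they were challenged i.v. with Salmonella typhosa LPS, 0.025 mg/kg in saline. Blood was collected by cardiac puncture 60 min later, and serum TNF-α was measured by ELISA.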

[5] = Body weight of WT mice on CDD-450 chow; assay type: in vivo
NOMID^c mice = assay: NOMID^c mice; assay type: in vivo; settings: CDD-450 chow
How it was run: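 Nlrp3fl(D301N)/+;Cre-ERTM mice (C57BL/6) were given tamoxifen i.p., 75 mg/kg every other day, three times weekly for 2 wk; Cre-ERTM littermates were controls. Three-month-old mice received normal or compound chow from 3 d before tamoxifen. Body weight (10–11/group) and survival (12–13/group) were scored every 2–3 d. Endpoint was 4 wk later: decalcified 5-µm bone sections were TRAP-stained and osteoclasts counted on trabecular and cortical surfaces (4–6 mice/group).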

WT BMMs = assay: Osteoclast formation in vitro induced by RANKL; assay type: cell-based, mouse; settings: 50 ng/ml RANKL for 4 d
How it was run: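 WT BMMs were plated at 5 × 10^3/well in 1:50 CMG supernatant plus RANKL with DMSO or test compound for 4 d, medium changed every other day, at 37°C, 5% CO2. Cells were fixed 10 min in 3.7% formaldehyde/0.1% Triton X-100, then TRAP-stained 30 min at room temperature. TRAP+ cells with ≥3 nuclei were scored as osteoclasts. Triplicates, ≥3 independent experiments.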

[6] = tested on: human PBMC from CAPS patients and healthy control; assay: IL-1β production and mRNA stability in human PBMC; assay type: cell-based
How it was run: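 Human PBMC from a CAPS patient or healthy control. For secretion, cells were cultured 16 h at 32°C or 37°C with DMSO or test compound, or with 100 ng/ml LPS for 16 h at 37°C, and IL-1β in conditioned media was measured by ELISA. For mRNA stability, cells got 10 ng/ml LPS for 3 h, then 1 µg/ml actinomycin D plus inhibitor, were lysed at 0–6 h and analysed by SYBR qPCR. Triplicates, ≥2 independent experiments.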

RA synovial fibroblasts = assay: IL-1β-induced responses in synovial fibroblasts from an RA patient; assay type: cell-based, human
How it was run: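 Synovial fibroblasts from an RA patient were preincubated 1 h with inhibitors, then given 10 ng/ml IL-1β for 3 h, with transcripts measured by qPCR. For mRNA stability, IL-1β was added for 3 h, then 1 µg/ml actinomycin D plus test compound or IKK2 inhibitor, with cells lysed at 0, 2, 4 or 6 h. For p-MK2 (Thr334) Western blot, cells had 1 h preincubation with 10 µM test compound before IL-1β. Triplicates, ≥2 independent experiments.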

[7] = tested on: LPS-induced production of TNF-α, IL-1β and IL-6; assay: LPS-induced cytokine production in various in vitro systems and animal models; assay type: cell-based
How it was run: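 U937 premonocytic cells, grown in RPMI 1640 with 10% FBS, were differentiated with 20 ng/ml PMA for 24 h. They were pretreated with vehicle or test compound, then stimulated with 100 ng/ml LPS for 4 h. TNF-α, IL-1β and IL-6 were measured in conditioned media.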

U937 cells = assay: LPS-stimulated phosphorylation of signaling proteins in U937 cells; assay type: cell-based, human
How it was run: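 U937 cells were differentiated into macrophages with 20 ng/ml PMA for 24 h. They were pretreated 1 h with vehicle (0.5% DMSO final) or test compound, then stimulated with 100 ng/ml LPS. Phosphorylation of signalling proteins was assessed by Western blotting, ELISA or MesoScale kits.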

SCW-induced arthritis = assay: Streptococcal cell wall; assay type: in vivo, rat; settings: for paw swelling: oral gavage 2×/day from day 9, CDD-450 5 or 10 mg/kg, CDD-110 1.5 mg/kg
How it was run: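 Adult female Lewis rats (180 g) received SCW preparation i.p. at 15 mg/kg, and acute paw edema was tracked on days 2–8. Paw volume was measured by plethysmometer every other day to day 21, and hind paws were scanned by µCT at day 21.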

Pharmacokinetics = assay: Pharmacokinetics; set-up: species or system mice, rats, and dogs; settings: in vivo
cardiac hERG channel = cardiac hERG channel (Homo sapiens, UniProt Q12809); assay: hERG channel inhibition
Sequence of cardiac hERG channel (Q12809 whole entry): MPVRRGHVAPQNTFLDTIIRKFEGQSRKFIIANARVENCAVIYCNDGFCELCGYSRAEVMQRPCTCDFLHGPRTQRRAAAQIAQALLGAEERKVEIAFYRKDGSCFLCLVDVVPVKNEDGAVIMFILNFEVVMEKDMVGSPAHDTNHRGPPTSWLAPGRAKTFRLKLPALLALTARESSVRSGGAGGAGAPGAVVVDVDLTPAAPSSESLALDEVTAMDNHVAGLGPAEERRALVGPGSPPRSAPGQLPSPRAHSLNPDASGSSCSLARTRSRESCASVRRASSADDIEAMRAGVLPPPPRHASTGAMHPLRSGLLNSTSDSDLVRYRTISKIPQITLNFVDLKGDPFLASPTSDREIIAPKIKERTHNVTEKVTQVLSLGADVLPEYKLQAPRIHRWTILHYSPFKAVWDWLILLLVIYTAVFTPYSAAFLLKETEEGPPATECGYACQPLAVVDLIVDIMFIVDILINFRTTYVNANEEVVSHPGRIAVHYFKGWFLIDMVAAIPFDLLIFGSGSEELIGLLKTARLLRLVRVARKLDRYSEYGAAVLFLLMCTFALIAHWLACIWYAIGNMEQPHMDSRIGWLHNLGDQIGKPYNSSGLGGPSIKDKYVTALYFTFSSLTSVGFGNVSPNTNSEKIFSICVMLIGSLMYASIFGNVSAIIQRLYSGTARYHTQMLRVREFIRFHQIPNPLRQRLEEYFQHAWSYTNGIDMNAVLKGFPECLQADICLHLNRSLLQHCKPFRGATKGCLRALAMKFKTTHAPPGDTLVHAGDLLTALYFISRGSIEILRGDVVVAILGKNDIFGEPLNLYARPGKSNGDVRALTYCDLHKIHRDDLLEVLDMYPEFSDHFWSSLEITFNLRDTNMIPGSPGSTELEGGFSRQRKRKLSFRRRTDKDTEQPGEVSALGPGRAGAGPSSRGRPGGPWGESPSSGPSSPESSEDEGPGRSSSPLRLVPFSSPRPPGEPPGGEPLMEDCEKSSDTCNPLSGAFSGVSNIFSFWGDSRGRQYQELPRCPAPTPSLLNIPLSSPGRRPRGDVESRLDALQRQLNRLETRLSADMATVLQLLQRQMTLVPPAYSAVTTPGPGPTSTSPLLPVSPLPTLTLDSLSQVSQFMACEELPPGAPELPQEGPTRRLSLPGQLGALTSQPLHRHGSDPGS

[8] = In vivo tolerability, 14 consecutive days oral gavage; settings: rat
[9] = 100 ng/ml LPS, inhibitor preincubated 1 h
[10] = 10 ng/ml IL-1β 3 h then actinomycin D

## Cc1ccc(-c2ccc3c(ccc4sc5c(c43)NC[C@@H](C)NC5=O)n2)cn1 [PF-3644022, reference compound]
WT or NOMID BMMs
  degradation of IL-1β mRNA: promoted the degradation
  degradation of TNF-α mRNA: promoted the degradation

## Cc1cnc(-c2ccnc(C(C)(C)O)n2)cc1-n1c(C)cc(OCc2ncc(F)cc2F)c(Cl)c1=O [CDD-450]
p38α–PRAK
  fold more potent in inhibiting p38α–MK2 than p38α–PRAK: at least 700 ×
p38α–ATF2
  fold more potent in inhibiting p38α–MK2 than p38α–ATF2: at least 700 ×
p38α–MK2 complex
  stabilization of the p38α–MK2 complex (increased t1/2) relative to p38α–MK2 alone: 47.5 ×
193 kinases
  potency differential for inhibiting the 193 kinases tested: > 350 ×
p38β
  cross-reactivity on p38β: crossed over
[1]; 100 ng/ml LPS
  NLRP3 expression: no effect
  IL-18 expression: no direct effect
[1]; [9]
  LPS-induced IL-1β mRNA expression: inhibited
  LPS-induced IL-6 mRNA expression: inhibited
  LPS-induced TNF-α mRNA expression: inhibited
[1]; not depicted
  expression of NLRP3 interacting partners ASC, caspase-1 and NEK7: no effect
MK2 phosphorylation
  LPS-stimulated MK2 phosphorylation at 15 and 30 min: inhibited
  LPS-stimulated MK2 phosphorylation at 180 min: little effect
WT or NOMID BMMs
  decay of NLRP3 mRNA: no effect
  degradation of IL-1β mRNA: promoted the degradation
  degradation of IL-6 mRNA: promoted the degradation
WT and NOMID BMMs
  IL-1β secretion by LPS-primed WT and NOMID BMMs: inhibited
[2]
  nigericin-induced activation of caspase-1 (fluorescent foci): no effect
[3]
  cytotoxicity: not cytotoxic
[4]
  persistence of efficacy in blocking LPS-induced TNF-α expression after dosing: up to 4 wk
[5]; WT mice
  tolerability of concomitant exposure to CDD-450 chow and tamoxifen: not well tolerated
[5]; no tamoxifen
  body weight of WT mice, CDD-450 chow versus normal chow: gained body weight undistinguishably
[5]; tamoxifen for 2 wk
  body weight of WT mice, CDD-450 chow plus tamoxifen, compared with normal chow: lost body weight
NOMID^c mice
  body weight loss of NOMID^c mice versus untreated NOMID^c mice: lost significantly less body weight
  increased number of osteoclasts on trabecular and cortical bone surfaces: prevented
NOMID^c mice; untreated: ∼35% skin lesions, 20% died
  skin lesions and death over the 7-wk period: neither occurred
WT BMMs
  in vitro osteoclast formation induced by RANKL: inhibited
[6]; 10 ng/ml LPS 3 h then actinomycin D
  IL-1β mRNA instability in human PBMC: promoted
[6]; 100 ng/ml LPS 16 h at 37°C
  LPS-stimulated IL-1β secretion by healthy control PBMC: reduced
[6]; 16 h at 32°C, spontaneous
  IL-1β secretion by CAPS PBMC: reduced
[6]; not depicted
  degradation of TNF-α mRNA induced by LPS in human PBMC: accentuated
RA synovial fibroblasts; 10 ng/ml IL-1β 3 h
  IL-1β mRNA levels induced by IL-1β: decreased
RA synovial fibroblasts; [10]
  degradation of TNF-α mRNA induced by IL-1β: accentuated
  loss of IL-1β transcripts: accelerated
RA synovial fibroblasts; 10 µM CDD-450, 10 ng/ml IL-1β
  MK2 phosphorylation induced by IL-1β: blocked
[7]; read-out: IC50, LPS-induced production of IL-1β
  IC50: 1 to 10 nM
[7]; read-out: IC50, LPS-induced production of IL-6
  IC50: ~100 nM
[7]; read-out: IC50, LPS-induced production of TNF-α
  IC50: 1 to 10 nM
U937 cells
  LPS activation of the ERK1/2 pathway: no inhibitory effect
  LPS activation of the JNK pathway: no inhibitory effect
  MK2 phosphorylation induced by LPS: blocked
SCW-induced arthritis; 5 mg/kg CDD-450 2×/day
  joint destruction, 3D µCT reconstruction: joint protective effects
SCW-induced arthritis
  paw swelling: inhibited
SCW-induced arthritis; µCT at day 21
  bone mineral density: preserved
Pharmacokinetics
  half-life: long
  volume of distribution: high
Pharmacokinetics; po
  oral bioavailability: high
Cardiac hERG channel
  inhibition of the cardiac hERG channel: did not inhibit
[8]
  well tolerated exposure relative to the predicted Cmax efficacious exposure: > 30 ×

## CN1CCN(c2cc(C(=O)Nc3ccc4c(c3)-c3c(c(C(N)=O)nn3-c3ccc(F)cc3)CC4)c(Cl)cn2)CC1 [PHA-408, reference compound]
[1]; 100 ng/ml LPS
  NLRP3 expression: decreased
  IL-18 expression: decreased
[1]; [9]
  LPS-induced IL-1β mRNA expression: inhibited
WT and NOMID BMMs
  IL-1β secretion by LPS-primed WT and NOMID BMMs: inhibited

## CNC(=O)c1ccc(C)c(-n2c(C)cc(OCc3ccc(F)cc3F)c(Br)c2=O)c1 [CDD-110, reference compound]
SCW-induced arthritis
  paw swelling: inhibited
